biological target: T1, Muscarinic acetylcholine receptor M1 (Rattus norvegicus, UniProt P08482); test: Displacement of [3H]oxotremorine-M (Oxo-M) from rat hippocampus muscarinic acetylcholine receptor M1; format: tissue-based
T1 sequence (P08482 whole entry): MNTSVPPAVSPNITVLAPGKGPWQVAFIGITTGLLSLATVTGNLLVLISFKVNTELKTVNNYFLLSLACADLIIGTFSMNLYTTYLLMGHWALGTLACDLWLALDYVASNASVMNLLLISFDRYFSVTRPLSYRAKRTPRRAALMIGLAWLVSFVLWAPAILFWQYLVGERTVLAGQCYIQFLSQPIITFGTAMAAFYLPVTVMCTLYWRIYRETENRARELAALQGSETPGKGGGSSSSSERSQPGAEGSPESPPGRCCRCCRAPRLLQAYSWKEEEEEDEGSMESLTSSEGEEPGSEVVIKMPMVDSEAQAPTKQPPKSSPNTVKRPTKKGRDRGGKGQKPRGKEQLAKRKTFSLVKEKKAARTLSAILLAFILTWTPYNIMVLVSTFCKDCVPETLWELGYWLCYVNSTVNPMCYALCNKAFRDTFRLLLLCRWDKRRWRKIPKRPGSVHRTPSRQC

**Q.** Which IC50 does the source give for `CN1CCC=C(c2nccnc2Cl)C1` here?
**A.** Its IC50 is 276 nM.

species: Oryctolagus cuniculus; test: (§1) Efficacy at M1 receptor measured by the ability to inhibit the electrically stimulated twitch of the rabbit vas deferens; format: functional, organism-based
In short: (§2)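 Cumulative concentration-effect curves with additions at 20-min intervals in two tissues; read-out twitch height decrease; if inhibition ≥50%, curves repeated in at least six tissues.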

**Q.** For `CCCCCCOc1nccnc1C1=CCCN(C)C1`, which IC50 is on record?
**A.** The IC50 was 266 nM.

**Q.** Which IC50 does the source give for `CCCCCCSc1nccnc1C1=CCCN(C)C1` here?
**A.** Its IC50 is 224 nM.

biological target: T1, Muscarinic acetylcholine receptor M1; test: In vitro binding affinity against rat hippocampus M1 receptor using [3H]pirenzepine (Pz) as radioligand; format: tissue-based
In short: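 Male Sprague-Dawley rat hippocampal P2 membranes (10 mg tissue wet weight, about 0.1 mg protein) with 1 nM [3H]pirenzepine in 20 mM Tris-Cl pH 7.4 containing 1 mM MnCl2, 1 mL, 60 min at 25 °C.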

**Q.** With `CCCCCCOc1nccnc1C1=CCCN(C)C1` as the compound, how does the IC50 read?
**A.** Its IC50 is 17 nM.

**Q.** How did the IC50 turn out when `CCCCOc1nccnc1C1=CCCN(C)C1` was run?
**A.** Its IC50 is 17 nM.

**Q.** Which IC50 does the source give for `CCCCCCSc1nccnc1C1=CCCN(C)C1` here?
**A.** Its IC50 is 28 nM.

**Q.** Which IC50 does the source give for `CCCOc1nccnc1C1=CCCN(C)C1` here?
**A.** Its IC50 is 65 nM.

**Q.** `CCCCCSc1nccnc1C1=CCCN(C)C1` was tested. Which IC50 did it give?
**A.** The IC50 was 10 nM.

**Q.** With `COc1nccnc1C1=CCCN(C)C1` as the compound, how does the IC50 read?
**A.** The IC50 was 840 nM.

**Q.** Which IC50 does the source give for `CCCCCOc1nccnc1C1=CCCN(C)C1` here?
**A.** Its IC50 is 16 nM.

**Q.** `CCOc1nccnc1C1=CCCN(C)C1` was tested. Which IC50 did it give?
**A.** Its IC50 is 175 nM.

species: Oryctolagus cuniculus; test: as §1; format: functional; in short: as §2

**Q.** `CCCCCCOc1nccnc1C1=CCCN(C)C1` was tested. Which Max did it give?
**A.** Its Max is 93%.

**Q.** For `CCCCOc1nccnc1C1=CCCN(C)C1`, which Max is on record?
**A.** Its Max is 0%.

**Q.** With `CCCCCCSc1nccnc1C1=CCCN(C)C1` as the compound, how does the Max read?
**A.** Its Max is 62%.

**Q.** Which Max does the source give for `CCCOc1nccnc1C1=CCCN(C)C1` here?
**A.** The Max was 4%.

**Q.** `CCCCCSc1nccnc1C1=CCCN(C)C1` was tested. Which Max did it give?
**A.** Its Max is 18%.

**Q.** Which Max does the source give for `COc1nccnc1C1=CCCN(C)C1` here?
**A.** Its Max is 0%.

**Q.** How did the Max turn out when `CCCOc1nsnc1C1=CCCN(C)C1` was run?
**A.** Its Max is 25%.

**Q.** For `CCCCCCNc1nsnc1C1=CCCN(C)C1`, which Max is on record?
**A.** The Max was 65%.

**Q.** For `CCCCCOc1nccnc1C1=CCCN(C)C1`, which Max is on record?
**A.** Its Max is 29%.

**Q.** For `CCOc1nccnc1C1=CCCN(C)C1`, which Max is on record?
**A.** The Max was 14%.

**Q.** How did the Max turn out when `CCCCCCOc1nonc1C1=CCCN(C)C1` was run?
**A.** The Max was 47%.

biological target: T1, Muscarinic acetylcholine receptor M1; test: Displacement of [3H]pirenzepine (Pz) from rat hippocampus muscarinic acetylcholine receptor M1; format: tissue-based

**Q.** Which IC50 does the source give for `CN1CCC=C(c2nccnc2Cl)C1` here?
**A.** The IC50 was greater than 1000 nM.

biological target: T1, Muscarinic acetylcholine receptor M1; test: In vitro binding affinity against rat hippocampus M1 receptor using [3H]oxotremorine-M (Oxo-M) as radioligand; format: tissue-based
In short: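 Male Sprague-Dawley rat hippocampal P2 membranes (10 mg tissue wet weight, about 0.1 mg protein) with 3 nM [3H]oxotremorine-M in 20 mM Tris-Cl pH 7.4, 1 mL, 15 min at 25 °C.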

**Q.** For `CCCCCCOc1nccnc1C1=CCCN(C)C1`, which IC50 is on record?
**A.** The IC50 was 20 nM.

**Q.** Which IC50 does the source give for `CCCCOc1nccnc1C1=CCCN(C)C1` here?
**A.** The IC50 was 17 nM.

**Q.** With `CCCCCCSc1nccnc1C1=CCCN(C)C1` as the compound, how does the IC50 read?
**A.** Its IC50 is 44 nM.

**Q.** `CCCOc1nccnc1C1=CCCN(C)C1` was tested. Which IC50 did it give?
**A.** Its IC50 is 58 nM.

**Q.** With `CCCCCSc1nccnc1C1=CCCN(C)C1` as the compound, how does the IC50 read?
**A.** The IC50 was 13 nM.

**Q.** For `COc1nccnc1C1=CCCN(C)C1`, which IC50 is on record?
**A.** Its IC50 is 850 nM.

**Q.** `CCCCCOc1nccnc1C1=CCCN(C)C1` was tested. Which IC50 did it give?
**A.** The IC50 was 19 nM.

**Q.** With `CCOc1nccnc1C1=CCCN(C)C1` as the compound, how does the IC50 read?
**A.** Its IC50 is 200 nM.
